Assay results of several laboratories.
Protocols differ between the studies behind these lines.
Organism: Severe acute respiratory syndrome coronavirus 2

O=C(O[C@@H]1Cc2c(O)cc(O)cc2O[C@@H]1c1cc(O)c(O)c(O)c1)c1cc(O)c(O)c(O)c1 — inhibition (cytopathic effect; Vero C1008; 25 µM): 25%
CC1=C(C/C=C(\C)CC/C=C(\C)Cc2ccc(F)c3ccccc23)C(=O)c2ccccc2C1=O — inhibition (viral replication, inhibitor; VeroE6/TMPRSS2; 100 µM, 72 h): 43%
CC(=O)c1cccc(NC(=O)c2cc3c(=O)n4ccccc4nc3n2C)c1 — inhibition (viral replication; Vero; 10 nM): 43.8%
C=C1C[C@H]2[C@@](C)(C(=O)C(O)=C3C(C)(C)C(=O)CC[C@@]32C)[C@@H]2C(=O)O[C@@](C)(C(=O)OC)C(=O)[C@@]12C — inhibition (viral replication, inhibitor; Calu-3; 50 µM): 82.1%
Cc1ccc(NC(=O)c2cc3c(=O)n4cccc(C)c4nc3n2C)cc1Cl — inhibition (viral replication; Vero; 1 µM): 87.3%
CCC(CC)COC(=O)[C@H](C)N[P@](=O)(OC[C@H]1O[C@@](C#N)(c2ccc3c(N)ncnn23)[C@H](O)[C@@H]1O)Oc1ccccc1 — inhibition (viral replication, inhibitor; Vero C1008; 0.8 µM): 20%
C=C[C@@](C)(/C=C/c1ccc(O)cc1)CCC=C(C)C — inhibition (cytopathic effect; Vero C1008; 50 µM): 0%
CN=c1nc(-c2ccc(OC)c(OC)c2)n(-c2ccc(F)cc2)s1 — inhibition (viral replication, inhibitor, qPCR; Vero C1008; 50 µM, 24 h): 21.5%
Cc1cc(O)c(C=O)c2c1C(=O)Oc1c(cc3c(c1C)C(=O)CC(C)(C)O3)O2 — inhibition (viral replication, inhibitor; Calu-3; 50 µM): 99.5%
O=C(Nc1ccccc1F)c1cc2c(=O)n3ccccc3nc2n1Cc1ccccc1 — inhibition (viral replication; Vero; 10 µM): 96.6%
O=C(/C=C/c1ccc(O)c(O)c1/C=C/c1ccc(O)c(O)c1)O[C@H](Cc1ccc(O)c(O)c1)C(=O)O — inhibition (cytopathic effect; Vero C1008; 6.25 µM): 0%
CCCc1c(C(C)C)cc(C(C)C)c(C(C)O)c1-c1ccc(F)cc1 (stereo not shown) — inhibition (viral replication, inhibitor; Vero C1008; 1 µM): 52.8%
COc1ccc(C[C@@H]2c3cc(Oc4cc(C[C@@H]5c6cc(O)c(OC)cc6CCN5C)ccc4O)c(OC)cc3CCN2C)cc1 — inhibition (cytopathic effect, inhibitor; Vero C1008; 25 µM): 0%
OC[C@H]1O[C@@H](O[C@@H]2[C@@H](CO)OC(O)(CO)[C@H]2O)[C@H](O)[C@@H](O)[C@H]1O (mixture of isomers) — inhibition (viral replication; Vero C1008; 50 µM): 3%
Oc1c(Cl)cc(Cl)c2cccnc12 — inhibition (viral replication, inhibitor; Vero C1008; 30 µM): 89.8%
Cn1c(C(=O)Nc2ccc3c(c2)OCCO3)cc2c(=O)n3ccccc3nc21 — inhibition (viral replication; Vero; 1 µM): 74.7%
[H]/N=C(/N)SCCCn1cc(C2=C(c3cn(C)c4ccccc34)C(=O)NC2=O)c2ccccc21 — inhibition (viral replication; Vero C1008; 50 µM): 15%
CCC(CC)COC(=O)[C@H](C)N[P@](=O)(OC[C@H]1O[C@@](C#N)(c2ccc3c(N)ncnn23)[C@H](O)[C@@H]1O)Oc1ccccc1 — inhibition (viral replication; Vero; 1 nM): 14.8%
O=C(O)c1cnc2n1CCc1ccccc1C2=C1CCN(CCc2ccc(OCc3ccc4ccccc4n3)cc2)CC1 — inhibition (viral replication, inhibitor; Vero C1008; 1 µM): 50.3%
CC(C)=CCC[C@](C)(O)[C@H]1CC[C@]2(C)[C@@H]1CC[C@@H]1[C@@]3(C)CCC(=O)C(C)(C)[C@@H]3CC[C@]12C — inhibition (viral replication, inhibitor; Calu-3; 50 µM): 99.5%
Cc1cccn2c(=O)c3cc(C(=O)Nc4ccc(N(C)C)cc4)n(C)c3nc12 — inhibition (viral replication; Vero; 1 nM): 2.51%
CC(C)CC(NC(=O)OCc1ccccc1)C(=O)NC(C(=O)NCC(=O)C=[N+]=[N-])C(C)C (stereo not shown) — inhibition (viral replication, inhibitor; Vero C1008; 1 µM): 95.8%
CC(C)=CCc1c(O)ccc(C(=O)/C=C/c2ccc(O)cc2)c1O — inhibition (cytopathic effect; Vero C1008; 25 µM): 0%
C=C(C)[C@]12C[C@@H](C)[C@@]34O[C@](Cc5ccccc5)(O[C@@H]1[C@@H]3C=C(COC(=O)Cc1ccc(O)c(OC)c1)C[C@]1(O)C(=O)C(C)=C[C@@H]41)O2 — inhibition (viral replication, inhibitor; Vero C1008; 1 µM): 53.2%
C[C@@H]1O[C@@H](OC[C@H]2O[C@@H](Oc3c(-c4ccc(OCCO)c(OCCO)c4)oc4cc(OCCO)cc(O)c4c3=O)[C@H](O)[C@@H](O)[C@@H]2O)[C@H](O)[C@H](O)[C@H]1O — inhibition (viral replication; Vero C1008; 50 µM): 3%
CCCc1nc2ccc(N(CCC)C(=O)c3ccccc3)cc2c(=O)n1Cc1ccc(-c2ccccc2-c2nnn[nH]2)cc1 — inhibition (viral replication, inhibitor; Vero C1008; 1 µM): 54.3%
O=C(CCCN1CCC(O)(c2ccc(Cl)cc2)CC1)c1ccc(F)cc1 — inhibition (viral replication; Vero C1008; 50 µM): 3%
COC(=O)C[C@@H]1OO[C@@](C)(/C(C)=C/C=C/Cc2ccccc2)C[C@H]1C — inhibition (viral replication, inhibitor; Calu-3; 50 µM): 4.15%
Cn1c(C(=O)Nc2ccc(Cl)cc2)cc2c(=O)n3ccccc3nc21 — inhibition (viral replication; Vero; 1 µM): 74.7%
CC1(C)CCC(C)(C)c2cc(C#Cc3ccc(C(=O)O)cc3)ccc21 — inhibition (viral replication, inhibitor; Vero C1008; 1 µM): 56.1%
O=C(O)C1=CC(=C(c2ccc(O)c(C(=O)O)c2)c2ccc(O)c(C(=O)O)c2)C=CC1=O — inhibition (viral replication; Vero C1008; 50 µM): 80%
NS(=O)(=O)c1ccc(N2N=C(C(F)(F)F)CC2c2c[nH]c3cc(Cl)ccc23)cc1 (stereo not shown) — inhibition (viral replication, inhibitor; Vero C1008; 1 µM): 40.9%
C[C@@H]1O[C@@H](O[C@H]2[C@H](O[C@H]3CC[C@]4(C)[C@H]5CC=C6[C@@H]7CC(C)(C)CC[C@]7(C(=O)OCc7ccccc7)CC[C@@]6(C)[C@]5(C)CC[C@H]4C3(C)C)O[C@H](CO)[C@@H](O[C@@H]3O[C@@H](C)[C@H](O)[C@@H](O)[C@H]3O)[C@@H]2O)[C@H](O)[C@H](O)[C@H]1O — inhibition (viral replication; 293T/ACE2; 20 µM): 83.6%
CC1=C(C/C=C(\C)CC/C=C(\C)Cc2ccc3ccccc3c2)C(=O)c2ccccc2C1=O — inhibition (viral replication, inhibitor; VeroE6/TMPRSS2; 100 µM, 72 h): 39%
